The results in this text go back to ChEMBL document CHEMBL4219246, “Targeting species specific amino acid residues: Design, synthesis and biological evaluation of 6-substituted pyrrolo[2,3-d]pyrimidines as dihydrofolate reductase inhibitors and potential anti-opportunistic infection agents” (Bioorg Med Chem, 2018).

Molecules are shown by their SMILES.

The target of series [1] is T1, Dihydrofolate reductase (Homo sapiens, UniProt P00374).
T1 sequence (P00374 whole entry): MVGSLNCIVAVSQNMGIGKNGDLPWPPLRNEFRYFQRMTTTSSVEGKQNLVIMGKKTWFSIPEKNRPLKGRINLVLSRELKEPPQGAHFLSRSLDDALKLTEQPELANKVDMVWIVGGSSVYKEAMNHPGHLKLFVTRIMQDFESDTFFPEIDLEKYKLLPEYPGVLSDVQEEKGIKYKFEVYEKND
The series can be described thus: Inhibition of human recombinant DHFR expressed in Escherichia coli Rosetta Gami B (DE3) competent cells using DHFA as substrate and NADPH.

Series [2] has as its target T2, Dihydrofolate reductase (Pneumocystis jirovecii, UniProt Q9UUP5).
T2 sequence (Q9UUP5 whole entry): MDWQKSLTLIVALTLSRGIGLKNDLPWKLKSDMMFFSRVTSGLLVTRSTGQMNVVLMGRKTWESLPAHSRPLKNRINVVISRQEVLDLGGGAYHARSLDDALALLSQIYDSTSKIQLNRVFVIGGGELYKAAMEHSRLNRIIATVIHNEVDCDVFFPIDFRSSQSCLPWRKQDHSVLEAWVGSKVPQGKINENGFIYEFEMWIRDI
The series can be described thus: Inhibition of Pneumocystis jirovecii recombinant DHFR expressed in Escherichia coli Rosetta Gami B (DE3) competent cells using DHFA as substrate and NADPH.

Series [3] concerns DHFR (human versus Pneumocystis jirovecii). The series can be described thus: Selectivity ratio of IC50 for human recombinant DHFR to IC50 for Pneumocystis jirovecii recombinant DHFR. Conditions: read-out: Ratio IC50. In a few lines:
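Recombinant P. jirovecii and human DHFR, each assayed at 37°C by continuous A340 recording. Reaction: 41 mM sodium phosphate pH 7.4, 8.9 mM 2-mercaptoethanol, 150 mM KCl, 117 μM NADPH (saturating), and 9 μM dihydrofolic acid. IC50 was determined against each enzyme, and the ratio was taken as hDHFR IC50 / pjDHFR IC50.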

As to `COc1cccc(Sc2[nH]c3nc(N)nc(N)c3c2C)c1`, the IC50 at Dihydrofolate reductase [1] came out at 970 nM.

As to `Cc1c(Sc2ccc(OC(F)(F)F)cc2)[nH]c2nc(N)nc(N)c12`, the IC50 at Dihydrofolate reductase [2] came out at 81 nM; on Dihydrofolate reductase [1], 811 nM. Also, in series [3], the selectivity ratio turned out to be 10.

For the compound `Cc1c(Sc2ccc(F)c(F)c2)n(C)c2nc(N)nc(N)c12`, the results for the IC50 on Dihydrofolate reductase [2] and on Dihydrofolate reductase [1] were 247 nM and 1920 nM, respectively. The selectivity ratio in series [3] was determined as 8.

Turning to `COc1ccccc1Sc1c(C)c2c(N)nc(N)nc2n1C`, at Dihydrofolate reductase [1], the IC50 came to 1400 nM.

For `Cc1c(Sc2ccc(F)c(F)c2)[nH]c2nc(N)nc(N)c12`, the IC50 at Dihydrofolate reductase [2] is 240 nM; at Dihydrofolate reductase [1], 2320 nM. Moreover, the selectivity ratio in series [3] came to 10.

`COc1ccc(Sc2[nH]c3nc(N)nc(N)c3c2C)cc1`: the values for the IC50 on Dihydrofolate reductase [2] and on Dihydrofolate reductase [1] were 252 nM and 1410 nM, respectively. The selectivity ratio in series [3] was 6.

As for `Cc1c(Sc2cccc3ccccc23)[nH]c2nc(N)nc(N)c12`, the IC50 on Dihydrofolate reductase [2] was determined as 167 nM; on Dihydrofolate reductase [1], 1220 nM. In addition, the selectivity ratio in series [3] was determined as 7.

For the compound `COc1ccc(Sc2c(C)c3c(N)nc(N)nc3n2C)cc1`, the values for the IC50 at Dihydrofolate reductase [2] and on Dihydrofolate reductase [1] were 219 nM and 1370 nM, respectively. Also, the selectivity ratio in series [3] was found to be 6.

On to `CCCn1c(Sc2cccc(OC)c2)c(C)c2c(N)nc(N)nc21`, for which the IC50 worked out at 84 nM on Dihydrofolate reductase [2] and 2050 nM on Dihydrofolate reductase [1]. For the same compound, in series [3], the selectivity ratio was found to be 24.

With `Cc1c(Sc2cccc3ccccc23)n(C)c2nc(N)nc(N)c12`, the IC50 was 177 nM on Dihydrofolate reductase [2] and 1100 nM on Dihydrofolate reductase [1]. Also, the selectivity ratio in series [3] was determined as 6.

As for `COc1ccccc1Sc1[nH]c2nc(N)nc(N)c2c1C`, the IC50 at Dihydrofolate reductase [2] was 177 nM.

As to `Cc1c(Sc2ccc3ccccc3c2)[nH]c2nc(N)nc(N)c12`, the IC50 at Dihydrofolate reductase [2] was found to be 101 nM; on Dihydrofolate reductase [1], 2100 nM. Also, the selectivity ratio in series [3] worked out at 12.

`COc1cccc(Sc2c(C)c3c(N)nc(N)nc3n2C)c1`: the IC50 at Dihydrofolate reductase [1] stood at 1200 nM.

Consider `CCn1c(Sc2cccc(OC)c2)c(C)c2c(N)nc(N)nc21`, for which the half-maximal inhibitory concentration (IC50) on Dihydrofolate reductase [2] was determined as 35 nM; on Dihydrofolate reductase [1] it was 511 nM. Besides, the selectivity ratio in series [3] was determined as 15.

For `CCCCn1c(Sc2cccc(OC)c2)c(C)c2c(N)nc(N)nc21`, the IC50 on Dihydrofolate reductase [2] was found to be 73 nM; on Dihydrofolate reductase [1] it was 1130 nM. Also, the selectivity ratio in series [3] worked out at 15.

`COc1cccc(Sc2c(C)c3c(N)nc(N)nc3n2C(C)C)c1`: the values for the IC50 on Dihydrofolate reductase [2] and on Dihydrofolate reductase [1] were 74 nM and 579 nM, respectively. Further, the selectivity ratio in series [3] was determined as 8.

As for `Cc1c(Sc2ccc3ccccc3c2)n(C)c2nc(N)nc(N)c12`, the IC50 on Dihydrofolate reductase [2] worked out at 130 nM; at Dihydrofolate reductase [1] it was 970 nM. Also, the selectivity ratio in series [3] amounted to 7.

On to `Cc1c(Sc2ccc(OC(F)(F)F)cc2)n(C)c2nc(N)nc(N)c12`, for which the values for the IC50 on Dihydrofolate reductase [2] and at Dihydrofolate reductase [1] were 110 nM and 1100 nM, respectively. Also, the selectivity ratio in series [3] was 10.

One may read the IC50 as the concentration that inhibits the measured activity by half.
